{"source": "ChEMBL document CHEMBL1127498", "about": "“Synthesis and DNA-sequence selectivity of a series of mono- and difunctional 9-aminoacridine nitrogen mustards” (J Med Chem, 1994)"}
{"tested_on": "HT-29", "assay": "Concentration required to inhibit colony formation by 50% in human colon carcinoma HT-29 cells", "assay_type": "functional, cell-based", "in_short": "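HT-29 cells grown in Eagle's MEM with 15% heat-inactivated FBS. Exponential-phase cells (2 × 10⁵/mL) plated, treated 16-20 h later with a range of drug concentrations for 30 min at 37 °C in medium with 1% serum. Washed twice, trypsinized, replated in triplicate at 10^2, 10^3, 10^4 cells/25-cm² flask for colony counts. At least two independent experiments; untreated plating efficiency 40-65%.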", "units": {"IC50": "µM"}}
{"smiles": "COc1ccc2nc3ccccc3c(NCCCCCCN(CCCl)CCCl)c2c1", "IC50": 0.06}
{"smiles": "CCN(CC)CCCC(C)Nc1c2ccc(Cl)cc2nc2ccc(OC)cc12", "note": "(stereo unspecified) [QUINACRINE]", "IC50": 55}
{"smiles": "COc1ccc2nc3ccccc3c(NCCCN(CCCl)CCCl)c2c1", "IC50": 0.02}
{"smiles": "CCN(CCCl)CCCCCCNc1c2ccccc2nc2ccc(OC)cc12", "IC50": 0.75}
{"smiles": "CCN(CCCl)CCCCCNc1c2ccccc2nc2ccc(OC)cc12", "IC50": 0.7}
{"smiles": "CCN(CCCl)CCCCNc1c2ccccc2nc2ccc(OC)cc12", "IC50": 0.25}
{"smiles": "COc1ccc2nc3ccccc3c(NCCN(CCCl)CCCl)c2c1", "IC50": 0.11}
{"smiles": "COc1ccc2nc3ccccc3c(NCCCCN(CCCl)CCCl)c2c1", "IC50": 0.01}
{"smiles": "CCN(CCCl)CCNc1c2ccccc2nc2ccc(OC)cc12", "IC50": 1.1}
{"smiles": "COc1ccc2nc3ccccc3c(NCCCCCN(CCCl)CCCl)c2c1", "IC50": 0.03}
{"smiles": "CCN(CCCl)CCCNc1c2ccccc2nc2ccc(OC)cc12", "IC50": 0.37}
